High-throughput results: PubChem, several laboratories
Compounds with a hit are over-represented: about 9.6% of the library has one in this group of screens.
TNAP inh no acc = blocks human TNAP activity with no phosphate acceptor present; P05186; purified TNAP, CDP-star luminescence, 30 min; inhibition, % at 20 µM; 200,000 tested, 0.26% active; AID 1012;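 active means tissue-nonspecific alkaline phosphatase inhibition above about 50% at 20 µM in the single-dose screen, limit read from the data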
Target sequence (P05186 whole entry, looked up): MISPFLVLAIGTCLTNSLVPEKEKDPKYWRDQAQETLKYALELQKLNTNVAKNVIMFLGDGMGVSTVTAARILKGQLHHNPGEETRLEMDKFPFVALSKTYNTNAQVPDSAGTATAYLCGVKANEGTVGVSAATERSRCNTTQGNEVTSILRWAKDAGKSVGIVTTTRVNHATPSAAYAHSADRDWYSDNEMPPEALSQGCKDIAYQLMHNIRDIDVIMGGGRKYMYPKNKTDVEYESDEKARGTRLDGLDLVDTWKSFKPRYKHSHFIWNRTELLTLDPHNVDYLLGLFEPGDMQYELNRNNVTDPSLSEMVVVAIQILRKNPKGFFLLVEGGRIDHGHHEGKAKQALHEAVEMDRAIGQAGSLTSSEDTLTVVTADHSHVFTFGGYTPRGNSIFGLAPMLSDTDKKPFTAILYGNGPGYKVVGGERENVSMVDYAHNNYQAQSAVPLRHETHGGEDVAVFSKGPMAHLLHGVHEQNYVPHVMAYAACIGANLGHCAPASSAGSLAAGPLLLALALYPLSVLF
TNAP inh hi DEA = inhibitors of human TNAP at high phosphate acceptor concentration; inhibition, % at 20 µM; purified TNAP, CDP-star luminescence, 1 M DEA; 200,000 tested, 0.03% active;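 active means over 50% inhibition of tissue-nonspecific alkaline phosphatase at 20 µM in the single-dose screen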
HCT116 bCat-KO = beta-catenin-lacking colon tumor cell growth suppression; HCT116 beta-catenin knockout viability, CellTiter-Glo, 60 h; hits give low values; viability, % at 10 µM; AID 818; 140,000 tested, 1.5% active;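 active means viability at or under a set limit, the compound median less 4 SD, cut at about 6% in these data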
PTEN del growth = PTEN-deleted cell growth suppression; 140,000 tested, 1.2% active; AID 827; HCT116 PTEN-null viability, CellTiter-Glo, 60 h; hits give low values; viability, % at 10 µM;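 active means viability at or below a set limit, 4 SD under the median of all tested compounds, cut at about 3.7% in these data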;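 further: PTEN knockout HCT116 line with beta catenin targeted HCT116 as companion control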
TNAP act hi DEA = increases human TNAP activity under high phosphate acceptor concentration | purified TNAP, CDP-star luminescence, 1 M DEA, 30 min; hits give high values; 0 = EDTA background, 1 = DMSO-only activity | activation factor at 20 µM | 200,000 tested, under 10 active | AID 1136;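 active means activation factor at least 2 at 20 µM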
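Measured by: Luminescent substrate turnover signal | Test system: Human TNAP | Input: TNAP 1/800 final | Dosing: 20 µM single point | Schedule: 30 min, room temperature | Controls: EDTA wells as negative control, DMSO wells as positive control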
L major viab = inhibitors of Leishmania major promastigote growth | Leishmania major promastigotes, resazurin fluorescence viability | inhibition, % at 10 µM | 200,000 tested, 9% active; in the data active means inhibition above about 50%;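 further: promastigotes grown with compound for 44 hours at 28 °C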
Hits are given with their value; – = inactive; · = no result given.

SMILES	TNAP inh no acc	TNAP inh hi DEA	HCT116 bCat-KO	PTEN del growth	TNAP act hi DEA	L major viab
COc1cccc(NC(=O)Cc2cccs2)c1	–	–	–	–	–	–
Cc1cc(C)cc(N(CCC(=O)Nc2nnc(C3CC3)s2)S(=O)(=O)c2ccc(Cl)cc2)c1	–	–	–	–	–	82
COc1ccc(C)cc1-n1c(-c2ccncc2)n[nH]c1=S	–	–	–	–	–	–
CCCCCC(=O)N/N=C/c1ccc([N+](=O)[O-])o1	–	–	–	–	–	85
COc1ccccc1N1CCN(CC(=O)Nc2sccc2C#N)CC1	–	–	–	–	–	–
O=C1C2C3C=CC(c4ccccc4)(C2C(=O)N1c1cccc(Cl)c1)C1C(=O)N(c2cccc(Cl)c2)C(=O)C31 (stereo unspecified)	–	–	–	–	–	68
Cc1cc(C)c(C)c(S(=O)(=O)N2CCCCC2C(=O)O)c1C (stereo unspecified)	–	–	·	·	–	–
Cc1noc(C)c1COc1cccc(C(=O)Nc2ccc(C#N)cc2)c1	–	–	–	–	–	83
Oc1[nH]c(=S)sc1/C=C1\C(c2ccccc2)=Nc2ccccc21	–	–	–	–	–	83
COC(=O)c1ccc(OCC(O)CN2CCC(C)CC2)cc1 (stereo unspecified)	–	–	–	–	–	–
Cc1ccc(NC(=O)Nc2ccc(S(N)(=O)=O)cc2)cc1	–	–	·	·	–	–
CN(c1ccccc1)S(=O)(=O)c1cccc(NS(=O)(=O)c2ccc(/C=C/C(=O)O)cc2)c1	–	–	·	·	–	–
Cn1c(SCC(=O)Nc2cccc(Br)c2)nnc1-c1cc2ccccc2o1	–	–	2.6	2.2	–	–
COc1cc(C(c2c(C)[nH][nH]c2=O)c2c(C)[nH][nH]c2=O)ccc1OS(=O)(=O)c1ccc(C)cc1	–	51	–	–	–	–
CN(C)CC(=O)c1ccc(-c2ccccc2)cc1	–	–	–	–	–	86.3
O=S(=O)(CCSc1nc2ccccc2o1)c1nc2ccccc2s1	–	–	5.1	3.5	–	98
COc1ccc(CCC(=O)N/N=C\c2cccs2)cc1	–	–	·	·	–	–
CN1CCC(OC(=O)COc2ccccc2)CC1	–	–	–	–	–	–
Cc1c(CN2CCC(CO)(Cc3ccccc3)CC2)c2ccccc2n1C	–	–	·	·	–	–
CNc1ccc(/C=C/C(=O)c2cccc3ccccc23)cc1[N+](=O)[O-]	–	–	5.3	–	–	99
Cc1ccccc1CS(=O)(=O)c1nnc([C@H](CC(C)C)NC(=O)OC(C)(C)C)o1	–	–	–	–	–	–
CC1CCN(CCOc2cccc(Br)c2)CC1	–	–	–	–	–	71
Cc1nc2ccc(N=NC3=C(O)CC(C)(C)CC3=O)cc2s1	–	–	–	–	–	90.9
CCN(CC)CCN(Cc1cc2cc(C)cc(C)c2[nH]c1=O)C(=S)NCc1ccco1	–	–	–	–	–	–
CCN(CC)S(=O)(=O)c1ccc(N2CCOCC2)c(NC(=O)c2cc([N+](=O)[O-])ccc2Cl)c1	–	–	·	·	–	–
SMILES	TNAP inh no acc	TNAP inh hi DEA	HCT116 bCat-KO	PTEN del growth	TNAP act hi DEA	L major viab
Cn1c(=O)cc(SCC(=O)NCCC2=CCCCC2)c2ccccc21	–	–	–	–	–	–
COc1ccc(C(=O)NC(C(=O)NCC(=O)Nc2c(C)cccc2C)C(C)C)cc1 (stereo unspecified)	–	–	–	–	–	67.1
CCOC(=O)C1=C(CC)Nc2ccccc2N=C1NC(=O)Nc1ccc(Cl)c(Cl)c1	–	–	2.6	2.6	–	97
Cc1ccc(Nc2nnc(SCc3cc(=O)n4cc(C)ccc4n3)s2)cc1	–	–	–	–	–	68
Cc1ccc(Cn2c(/C=C/c3ccco3)nc3ccccc32)cc1	–	–	–	–	–	–
CN(C)CCN(Cc1ccco1)C(=O)c1cc2c(Cl)nc3ccccc3c2s1	–	–	·	·	–	91
CC(C)CCN1CCN(Cc2ccc(N3CCNC3=O)cc2)CC1CCO (stereo unspecified)	–	–	·	·	–	–
Cc1c(C(=O)NNC(=S)Nc2cccc(Cl)c2)nnn1-c1ccccc1	–	–	–	–	–	–
Cc1nc([N+](=O)[O-])c(Sc2nc3ccccc3[nH]2)n1Cc1ccccc1	–	–	–	–	–	99
Cc1ccc(-c2nc3ncccc3o2)cc1NC(=O)c1ccco1	·	·	·	·	·	99
COc1ccc(C(=O)Nc2ccc(N3CCCCC3)cc2)cc1Br	–	–	–	–	–	52
Cc1ccc(S(=O)(=O)N(C)C)cc1NC(=O)CN1C(=O)NC2(CCCc3ccccc32)C1=O (stereo unspecified)	–	–	–	–	–	72
CCOc1ccccc1NC(=O)/C(C#N)=C/c1c(C)nn(-c2ccccc2)c1Cl	–	–	–	–	–	82
COc1cccc(CNC(=O)C2=C(C)C(=O)OC23CCC(C)CC3)c1 (stereo unspecified)	–	–	–	–	–	–
COc1ccc(/C=N/NC(=O)CSCC(=O)Nc2ccccc2)cc1OC	–	–	–	–	–	–
Cc1nc(Nc2nc(CSc3ccc(Cl)cc3)cc(=O)[nH]2)nc2ccccc12	–	–	–	–	–	–
COc1ccc(CSc2nnc3[nH]c(=O)cc(N)n23)cc1	–	–	·	·	–	–
CN(C)CCNC(=O)c1ccc(Sc2ccc(Br)cc2)c([N+](=O)[O-])c1	–	–	·	·	–	100
Cc1ccc(-c2nnc3n2N=C(c2ccc(Br)cc2)CS3)cc1	–	–	–	–	–	–
CS(=O)(=O)N(CC(O)CON=C1c2ccccc2-c2ccccc21)c1ccc(F)cc1 (stereo unspecified)	–	–	–	–	–	–
O=C(COC(=O)c1c[nH]c(=O)[nH]c1=O)Nc1ccccc1	–	–	·	·	–	–
CCOC(=O)C1=C(C)N(CC(C)C)C(=O)/C1=C\c1ccc(OCC(=O)Nc2ccccc2)cc1	–	–	–	·	–	81
Cc1cccc(C(=O)OCC(=O)NCCCc2ccccc2)c1	–	–	·	·	–	–
O=c1c2ccccc2nc(SCc2nnc(-c3ccccc3Br)o2)n1-c1ccccc1	–	–	–	–	–	–
O=C(CC(C(=O)N1CCc2ccccc21)n1ccnc1)N1CCc2ccccc2C1 (stereo unspecified)	–	–	–	–	–	100
COCCNC(=O)/C(C#N)=C1\N=C(N)c2ccccc21	–	–	–	–	–	59
Cc1ccc(S(=O)(=O)NC(CC(=O)N2CCc3ccccc32)c2ccco2)cc1 (stereo unspecified)	–	–	–	–	–	–
